Laboratory results taken from ChEMBL document CHEMBL1126679 (J Med Chem, 1993).

How the values were obtained:
D(2) dopamine receptor [1] = target: D(2) dopamine receptor (Rattus norvegicus, UniProt P61169); test: Compound was tested for antagonistic activity against D2 receptor from rat striatum, used [3H]raclopride as radioligand; type: functional
D(2) dopamine receptor [2] = target: T1, D(2) dopamine receptor (Homo sapiens, UniProt P14416); test: Intrinsic activity against dopamine D 2 receptor; type: functional; conditions: Cricetulus griseus
Summary of the method: (§1)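 Membranes from CHO cells stably transfected with D2 receptor. Low-affinity agonist state affinity came from [3H]raclopride displacement with high GTP, and high-affinity state affinity from [3H]U-86170 displacement without GTP.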

D(2) dopamine receptor [3] = target: T1, D(2) dopamine receptor; test: Compound was tested for agonistic activity against D2 receptor from cloned CHO cells, used [3H]U-86170 as radioligand; type: functional, cell-based, Cricetulus griseus
D(2) dopamine receptor [4] = target: T1, D(2) dopamine receptor; test: Intrinsic activity was Determined; type: functional
[5] = (§2) Intrinsic activity was 100% of highest possible agonist.; type: functional
[6] = Intrinsic activity was 0%of highest possible antagonist.; type: functional; summary of the method: as §1
[7] = Binding affinity against 5-hydroxytryptamine 1A receptor from bovine hippocampus, used [3H]8-OH-DPAT as radioligand
[8] = as §2; type: functional; summary of the method: as §1; remark: listed apart in the source

D(2) dopamine receptor (Rattus norvegicus, UniProt P61169), sequence (P61169 whole entry): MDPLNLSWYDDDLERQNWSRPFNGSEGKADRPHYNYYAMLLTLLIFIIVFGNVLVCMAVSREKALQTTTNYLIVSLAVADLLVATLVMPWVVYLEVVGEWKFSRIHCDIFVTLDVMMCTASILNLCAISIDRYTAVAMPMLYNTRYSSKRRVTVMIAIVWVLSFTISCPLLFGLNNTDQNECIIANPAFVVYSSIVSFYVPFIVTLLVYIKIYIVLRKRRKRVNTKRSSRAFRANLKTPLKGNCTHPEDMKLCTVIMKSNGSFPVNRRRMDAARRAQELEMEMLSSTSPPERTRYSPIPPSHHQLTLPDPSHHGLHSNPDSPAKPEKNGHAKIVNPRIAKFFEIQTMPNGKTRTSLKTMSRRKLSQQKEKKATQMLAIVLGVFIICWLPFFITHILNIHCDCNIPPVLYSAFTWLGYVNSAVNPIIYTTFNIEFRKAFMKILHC
T1 sequence (P14416 whole entry): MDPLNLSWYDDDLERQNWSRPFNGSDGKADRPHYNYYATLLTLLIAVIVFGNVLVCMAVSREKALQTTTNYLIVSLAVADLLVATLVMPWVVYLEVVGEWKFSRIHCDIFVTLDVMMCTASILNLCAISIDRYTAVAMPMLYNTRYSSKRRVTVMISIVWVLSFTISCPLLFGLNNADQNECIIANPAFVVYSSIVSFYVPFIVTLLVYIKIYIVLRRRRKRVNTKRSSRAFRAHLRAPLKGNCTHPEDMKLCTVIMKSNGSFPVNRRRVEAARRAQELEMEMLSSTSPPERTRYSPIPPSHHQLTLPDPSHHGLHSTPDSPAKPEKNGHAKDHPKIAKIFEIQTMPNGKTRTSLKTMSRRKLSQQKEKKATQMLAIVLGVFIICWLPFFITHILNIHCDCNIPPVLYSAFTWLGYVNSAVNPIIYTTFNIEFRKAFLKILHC

CCCN1CC[C@H]2c3c(cccc3OC)CC[C@H]21 (racemic)
Ki (D(2) dopamine receptor [1]): > 1 µM

C=CCN1CC[C@H]2c3c(cccc3OC)CC[C@H]21 [listing 1 of 2 here]
Intrinsic activity (D(2) dopamine receptor [2]): 24%

CCCN1CC[C@@H]2Cc3c(cccc3OC)C[C@H]21
Intrinsic activity (D(2) dopamine receptor [2]): 37%

C=CCN1CC[C@H]2c3c(O)cccc3CC[C@H]21 (racemic)
Ki (D(2) dopamine receptor [3]): 0.153 µM
Intrinsic activity (D(2) dopamine receptor [4]): 7%

C=CCN1CCC2c3cccc(OC)c3CC[C@@H]21 (mixture of isomers)
Intrinsic activity (D(2) dopamine receptor [2]): 0%
Ki (D(2) dopamine receptor [1]): 0.099 µM

CCCN(CCC)[C@@H]1CCc2c(OC)cccc2[C@@H]1C
Ki (D(2) dopamine receptor [3]): 0.013 µM
Intrinsic activity (D(2) dopamine receptor [2]): 0
Ki (D(2) dopamine receptor [1]): 0.022 µM

C=CCN1CCC2Cc3c(cccc3OC)CC21 (racemic)
Ki (D(2) dopamine receptor [1]): 0.429 µM

C=CCN1CC[C@H]2c3cccc(O)c3CC[C@H]21
Ki (D(2) dopamine receptor [3]): 0.108 µM
Intrinsic activity (D(2) dopamine receptor [2]): 22%
Ki (D(2) dopamine receptor [1]): 0.049 µM

CCCN1CC[C@H]2c3c(O)cccc3CC[C@H]21 (single isomer, unassigned) [listing 1 of 2 here]
Ki (D(2) dopamine receptor [3]): < 0.05 µM

CCCN[C@@H]1CCc2c(OC)cccc2[C@@H]1C
Ki (D(2) dopamine receptor [3]): 0.014 µM
Intrinsic activity (D(2) dopamine receptor [2]): 3%
Ki (D(2) dopamine receptor [1]): 0.179 µM

C=CCN1CC[C@H]2c3c(cccc3OC)CC[C@H]21 (racemic) [listing 1 of 2 here]
Ki (D(2) dopamine receptor [3]): 0.007 µM

CCCN1CCC2c3cccc(O)c3CCC21 (racemic; 15a) [listing 1 of 2 here]
Intrinsic activity (D(2) dopamine receptor [2]): 1%

CN1C[C@@H](NC(=O)C(C)(C)C)CC2c3cccc4[nH]c(Cl)c(c34)C[C@H]21 (some centres undefined)
Ki (D(2) dopamine receptor [3]): 0.0036 µM
Intrinsic activity (D(2) dopamine receptor [2]): 0%
Ki (D(2) dopamine receptor [1]): 0.00047 µM

CCCN1C[C@H]2c3c(cccc3OC)CC[C@H]21 (racemic)
Ki (D(2) dopamine receptor [1]): 0.329 µM

CCCN(CCC)[C@@H]1Cc2cccc3nc(O)n(c23)C1
Intrinsic activity [5]: 91

C=CCN1CC[C@H]2Cc3c(O)cccc3CC21 (single isomer, unassigned)
Ki (D(2) dopamine receptor [3]): 0.235 µM
Intrinsic activity (D(2) dopamine receptor [2]): 21%
Ki (D(2) dopamine receptor [1]): 0.047 µM

C=CCN1CCC2c3cccc(OC)c3CC[C@H]21 (mixture of isomers)
Intrinsic activity (D(2) dopamine receptor [2]): 0%

C=CCN1CC[C@@H]2c3cccc(O)c3CC[C@@H]21
Ki (D(2) dopamine receptor [3]): 0.059 µM
Intrinsic activity (D(2) dopamine receptor [2]): 47%
Ki (D(2) dopamine receptor [1]): 0.259 µM

C=CCN1CC[C@H]2Cc3c(cccc3OC)CC21 (single isomer, unassigned)
Intrinsic activity [6]: 0%

C=CCN1CC[C@@H]2Cc3c(O)cccc3C[C@H]21
Intrinsic activity (D(2) dopamine receptor [2]): 106%

CCCN1[C@H](C)C[C@@H]2Cc3cccc(OC)c3C[C@@H]21
Ki [7]: 0.384 µM

C=CCN1CCC2c3c(O)cccc3CCC21 (racemic)
Intrinsic activity (D(2) dopamine receptor [2]): 13%
Ki (D(2) dopamine receptor [1]): 0.025 µM

C=CCN1CC[C@H]2c3c(cccc3OC)CC[C@H]21 [listing 2 of 2 here]
Ki (D(2) dopamine receptor [3]): 0.0067 µM

CCCN(CCC)[C@@H]1Cc2cccc3c2N(CC(=O)N3)C1 (racemic)
Intrinsic activity (D(2) dopamine receptor [2]): 70%
Ki (D(2) dopamine receptor [1]): 0.028 µM

CCCN(CCC)[C@@H]1Cc2cccc3[nH]c(=O)n(c23)C1
Ki (D(2) dopamine receptor [3]): 0.0017 µM
Ki (D(2) dopamine receptor [1]): 0.0054 µM

Cc1[nH]c2cccc3c2c1C[C@@H]1C3C[C@H](NC(=O)C(C)(C)C)CN1C (some centres undefined)
Ki (D(2) dopamine receptor [3]): 0.0031 µM
Intrinsic activity (D(2) dopamine receptor [2]): 11%

C=CCN1CCC2c3cccc(O)c3CCC21 (racemic; 14c) [listing 1 of 2 here]
Ki (D(2) dopamine receptor [3]): 0.0041 µM

C=CCN1CC[C@H]2c3cccc(OC)c3CC[C@H]21
Intrinsic activity (D(2) dopamine receptor [2]): 0%

C=CCN1CC[C@H]2c3c(cccc3OC)CC[C@H]21 (single isomer, unassigned)
Intrinsic activity (D(2) dopamine receptor [2]): 17%

C=CCN1CCC2Cc3c(cccc3OC)C[C@H]21 (mixture of isomers)
Intrinsic activity [8]: 100%
Ki (D(2) dopamine receptor [1]): > 1 µM

C=CCN1CCC2Cc3c(O)cccc3C[C@H]21 (mixture of isomers)
Ki (D(2) dopamine receptor [3]): 0.0014 µM
Intrinsic activity (D(2) dopamine receptor [2]): 91%
Ki (D(2) dopamine receptor [1]): 0.025 µM

CCCN1CCC2c3cccc(O)c3CCC21 (racemic; 15a) [listing 2 of 2 here]
Ki (D(2) dopamine receptor [3]): 0.218 µM
Ki (D(2) dopamine receptor [1]): > 1 µM

CCCN1CCC2Cc3c(O)cccc3CC21 (racemic)
Ki (D(2) dopamine receptor [3]): 0.011 µM
Intrinsic activity (D(2) dopamine receptor [2]): 61%
Ki (D(2) dopamine receptor [1]): 0.296 µM

CCCN(CCC)[C@@H]1Cc2cccc3c2N(C1)C(=O)NC3 (racemic)
Ki (D(2) dopamine receptor [3]): 0.058 µM
Intrinsic activity (D(2) dopamine receptor [2]): 30%
Ki (D(2) dopamine receptor [1]): > 1 µM

CCCN1CC[C@H]2c3c(cccc3OC)CC[C@H]21 [listing 1 of 2 here]
Intrinsic activity (D(2) dopamine receptor [2]): 37%

CCCN1CC[C@@H]2Cc3c(O)cccc3C[C@H]21
Intrinsic activity (D(2) dopamine receptor [2]): 109%

C=CCN1CCC2c3cccc(O)c3CCC21 (racemic; 14c) [listing 2 of 2 here]
Intrinsic activity (D(2) dopamine receptor [2]): 44%

CCCN1CC[C@H]2c3c(cccc3OC)CC[C@H]21 (single isomer, unassigned)
Ki (D(2) dopamine receptor [1]): > 1 µM

CCCN1CC[C@H]2Cc3c(O)cccc3CC21 (single isomer, unassigned)
Ki (D(2) dopamine receptor [3]): 0.917 µM
Intrinsic activity (D(2) dopamine receptor [2]): 18%
Ki (D(2) dopamine receptor [1]): > 0.63 µM

C=CCN1CC[C@H]2c3c(cccc3OC)CC[C@H]21 (racemic) [listing 2 of 2 here]
Intrinsic activity (D(2) dopamine receptor [2]): 15%

CCCN1CCC2Cc3c(O)cccc3C[C@H]21 (mixture of isomers)
Ki (D(2) dopamine receptor [3]): 0.0024 µM
Intrinsic activity (D(2) dopamine receptor [2]): 79%
Ki (D(2) dopamine receptor [1]): 0.017 µM

C=CCN1CC[C@@H]2c3cccc(OC)c3CC[C@@H]21
Ki (D(2) dopamine receptor [1]): > 1 µM

CCCN1C[C@H](CSC)C[C@@H]2c3cccc4[nH]cc(c34)C[C@H]21
Intrinsic activity (D(2) dopamine receptor [2]): 66%

CCCN1CC[C@H]2c3cccc(OC)c3CC[C@@H]21 (racemic)
Intrinsic activity [6]: 0%

C=CCN1CC[C@@H]2Cc3c(cccc3OC)C[C@H]21
Intrinsic activity [8]: 100%

CCCN1CCC2c3cccc(O)c3CCC21 (racemic; 14a) [listing 1 of 2 here]
Intrinsic activity (D(2) dopamine receptor [2]): 28%

CCCN1CCC2Cc3c(cccc3OC)C[C@H]21 (mixture of isomers)
Ki (D(2) dopamine receptor [3]): 0.1 µM
Intrinsic activity (D(2) dopamine receptor [2]): 100%
Ki (D(2) dopamine receptor [1]): 0.877 µM

CCCN1CC[C@H]2c3c(cccc3OC)CC[C@H]21 [listing 2 of 2 here]
Ki [7]: 0.0002 µM

CCCN(CCC)[C@@H]1Cc2cccc3nc(S)n(c23)C1 (racemic)
Ki (D(2) dopamine receptor [3]): 0.0006 µM
Intrinsic activity (D(2) dopamine receptor [2]): 100%
Ki (D(2) dopamine receptor [1]): 0.039 µM

C=CCN1CCC2c3c(cccc3OC)CCC21 (racemic)
Ki (D(2) dopamine receptor [3]): 0.0085 µM
Intrinsic activity (D(2) dopamine receptor [2]): 0%

C=CCN1CCC2c3cccc(O)c3CCC21 (racemic; 15c) [listing 1 of 2 here]
Ki (D(2) dopamine receptor [3]): 0.075 µM
Ki (D(2) dopamine receptor [1]): 0.198 µM

Oc1cccc2c1CC[C@@H]1NCCC[C@@H]21 (racemic)
Ki (D(2) dopamine receptor [3]): 0.011 µM
Intrinsic activity (D(2) dopamine receptor [2]): 53
Ki (D(2) dopamine receptor [1]): 0.038 µM

C=CCN1CCC2c3cccc(O)c3CCC21 (racemic; 15c) [listing 2 of 2 here]
Intrinsic activity (D(2) dopamine receptor [2]): 29%

CCCN1CC[C@H]2c3c(O)cccc3CC[C@H]21 (single isomer, unassigned) [listing 2 of 2 here]
Intrinsic activity (D(2) dopamine receptor [4]): 0%

CCCN(CCC)[C@@H]1Cc2cccc3ccc(=O)n(c23)C1 (racemic)
Ki (D(2) dopamine receptor [3]): 0.0035 µM
Intrinsic activity (D(2) dopamine receptor [2]): 79%
Ki (D(2) dopamine receptor [1]): 0.0188 µM

CCCN1CCC2c3cccc(O)c3CCC21 (racemic; 14a) [listing 2 of 2 here]
Ki (D(2) dopamine receptor [3]): 0.093 µM
Ki (D(2) dopamine receptor [1]): 0.033 µM

CCCN1[C@@H](C)C[C@@H]2Cc3cccc(OC)c3C[C@@H]21
Ki [7]: 0.011 µM
Intrinsic activity (D(2) dopamine receptor [2]): 21%
